Assay [1] relates to A-375. The experiment in a line: Cell cycle arrest in human A375 cells measured after 48 hrs by propidium iodide staining based flow cytometry. The assay is classed as functional. The gist of the method:
(§1)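 A375 cells exposed 48 h (text gives 20, 30, 40 μM; methods give 10, 20, 40 μM), harvested, washed in cold PBS, stained 30 min at 4 °C in hypotonic PI buffer (0.1% sodium citrate, 0.1% Triton X-100, 25 μg/mL PI, 10 μg/mL RNase A). Flow cytometry for G0/G1, S, G2/M distribution and hypodiploid nuclei; means ± SD, triplicate determinations; two-way ANOVA with Bonferroni.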
Background: In flow cytometry, cells or beads pass a laser one at a time.

In assay [2] the test system is A-375. The experiment in a line: Antiproliferative activity against human A375 cells measured after 48 hrs by MTT assay. The assay is classed as functional, cell-based. In outline: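 A375 melanoma cells grown in DMEM with 10% FBS, 2 mM L-glutamine, penicillin/streptomycin at 37 °C, 5% CO2, subcultured every 2 days; seeded 1 × 10^4/well in triplicate, exposed 48 h to 5−50 μM (DMSO stock diluted into medium; vehicle control 0.1% v/v DMSO). MTT conversion read-out; IC50 from viability dose−response curves versus DMSO-treated control.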

The test system of assay [3] is A-375. The experiment in a line: Cell cycle arrest in human A375 cells assessed as increase in accumulation at S-phase at 20 to 40 uM measured after 48 hrs by propidium iodide staining based flow cytometry. The assay is classed as functional. The gist of the method:
as §1

The test system of assay [4] is A-375. Description: Cell cycle arrest in human A375 cells assessed as decrease in accumulation at G1-phase at 20 to 40 uM measured after 48 hrs by propidium iodide staining based flow cytometry. Format: functional. In outline: as §1
For assay [5], the system named is A-375. The experiment in a line: Induction of apoptosis in human A375 cells assessed as increase in hypodiploid nuclei at 20 to 40 uM measured after 48 hrs by propidium iodide staining based flow cytometry relative to control. The assay is classed as functional. In outline:
as §1

Assay [6] concerns A-375. The experiment in a line: Cell cycle arrest in human A375 cells assessed as decrease in accumulation at S-phase at 20 to 40 uM measured after 48 hrs by propidium iodide staining based flow cytometry. Format: functional. The gist of the method: as §1
Assay [7] relates to A-375. The experiment in a line: Cell cycle arrest in human A375 cells assessed as increase in accumulation at G2/M-phase at 20 to 40 uM measured after 48 hrs by propidium iodide staining based flow cytometry. Format: functional. In outline: as §1

SMILES strings stand for the structures. Calls of active or inactive are those of the source. The calls are words filed in the database; no cut-off is given here.

This passage reports Activity and IC50 results from ChEMBL document CHEMBL4145673, “Glucopyranosylbianthrones from the Algerian Asphodelus tenuifolius: Structural Insights and Biological Evaluation on Melanoma Cancer Cells” (J Nat Prod, 2018).

Consider `Cc1cc(O)c2c(c1)[C@](O)(C1O[C@H](CO)[C@@H](O)[C@H](O)[C@H]1O)c1ccc(-c3c(C)cc(O)c4c3C(=O)c3cccc(O)c3C4=O)c(O)c1C2=O` (single isomer, unassigned; atropisomer M) [listing 1 of 2 here], for which the Activity entry with A-375 [1] and in the assay on A-375 [2] was “Dose-dependent effect” in each case. The outcome in the assay with A-375 [3] and in the assay with A-375 [4] was Active.
The IC50 is the concentration needed to halve the response being measured. `Cc1cc(O)c2c(c1)[C@](O)(C1O[C@H](CO)[C@@H](O)[C@H](O)[C@H]1O)c1ccc(-c3c(C)cc(O)c4c3C(=O)c3cccc(O)c3C4=O)c(O)c1C2=O` (single isomer, unassigned; atropisomer M) [listing 2 of 2 here] displayed an IC50 in the assay on A-375 [2] (Homo sapiens, A-375, 48 h) of 20.6 µM. In addition, the Activity in the assay on A-375 [5] stood at 13.2%.
The compound `Cc1cc(O)c2c(c1)[C@](O)(C1O[C@H](CO)[C@@H](O)[C@H](O)[C@H]1O)c1ccc(-c3c(C)cc(O)c4c3C(=O)c3cccc(O)c3C4=O)c(O)c1C2=O` (atropisomer P) [listing 1 of 2 here] had an IC50 with A-375 [2] (a-375) of 23.2 µM. For the same compound, in the assay on A-375 [5], the Activity is given as 12.2%.
Turning to `Cc1cc(O)c2c(c1)[C@](O)(C1O[C@H](CO)[C@@H](O)[C@H](O)[C@H]1O)c1ccc(-c3c(C)cc(O)c4c3C(=O)c3cccc(O)c3C4=O)c(O)c1C2=O` (atropisomer P) [listing 2 of 2 here], the Activity result in the assay on A-375 [1] and with A-375 [2] was “Dose-dependent effect” each time. Moreover, the outcome in the assay on A-375 [6], in the assay with A-375 [7] and in the assay on A-375 [4] was Active.
